ChEMBL document CHEMBL3864165, “Design, synthesis, and AChE inhibitory activity of new benzothiazole-piperazines” (Bioorg Med Chem Lett, 2016)

Tests used:
[1] = molecular target: T1, Acetylcholinesterase (Electrophorus electricus, UniProt O42275); test: Inhibition of electric eel AChE preincubated for 15 mins followed by acetylthiocholine iodide substrate addition measured for 5 mins by Ellman's spectrophotometric method
[2] = molecular target: Acetylcholinesterase (Electrophorus electricus) (UniProt O42275); test: Inhibition of electric eel AChE at 10^-6 M preincubated for 15 mins followed by acetylthiocholine iodide substrate addition measured for 5 mins by Ellman's spectrophotometric method relative to control
[3] = molecular target: Acetylcholinesterase (Electrophorus electricus) (UniProt O42275); test: Inhibition of electric eel AChE at 10^-7 M preincubated for 15 mins followed by acetylthiocholine iodide substrate addition measured for 5 mins by Ellman's spectrophotometric method relative to control
[4] = molecular target: T1, Acetylcholinesterase; test: Mixed-type inhibition of electric eel AChE preincubated for 15 mins followed by acetylthiocholine iodide substrate addition measured for 5 mins by Lineweaver-Burk plot analysis
In short: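 Substrate-velocity curves recorded with and without inhibitor, with initial velocities measured at acetylthiocholine (ATC) concentrations from 600 µM down to 18.75 µM. Data analysed as 1/V plots. Ki taken as the x-axis intercept of a secondary plot of 1/V versus inhibitor concentration.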

[5] = tested on: Salmonella typhimurium; test: Genotoxicity in Salmonella typhimurium TA100 assessed as increase in number of revertants at 0.625 mg/ml in presence of aroclor-1254-induced Sprague-Dawley rat liver S9 fraction by Ames-MPF assay relative to control; format: toxicity, organism-based; conditions: salmonella enterica subsp. enterica serovar typhimurium
In short: (§1)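 Ames MPF microplate fluctuation format, run with and without S9 metabolic activation. The read-out is the count of positive (revertant) wells. A run is accepted only when positive controls give more than 25 positive wells and negative controls give fewer than eight.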

[6] = tested on: Salmonella typhimurium; test: Genotoxicity in Salmonella typhimurium TA100 assessed as increase in number of revertants at 0.156 mg/ml in presence of aroclor-1254-induced Sprague-Dawley rat liver S9 fraction by Ames-MPF assay relative to control; format: toxicity, organism-based; conditions: salmonella enterica subsp. enterica serovar typhimurium; in short: as §1
[7] = tested on: Salmonella typhimurium; test: Genotoxicity in Salmonella typhimurium TA100 assessed as increase in number of revertants at 0.3125 mg/ml in presence of aroclor-1254-induced Sprague-Dawley rat liver S9 fraction by Ames-MPF assay relative to control; format: toxicity, organism-based; conditions: salmonella enterica subsp. enterica serovar typhimurium; in short: as §1
[8] = tested on: Salmonella typhimurium; test: Genotoxicity in Salmonella typhimurium TA98 assessed as increase in number of revertants at 1.25 mg/ml in presence of aroclor-1254-induced Sprague-Dawley rat liver S9 fraction by Ames-MPF assay relative to control; format: toxicity, organism-based; conditions: salmonella enterica subsp. enterica serovar typhimurium; in short: as §1
[9] = Cytotoxicity against mouse NIH/3T3 cells after 24 hrs by MTT assay; conditions: NIH/3T3 cells
[10] = tested on: Salmonella typhimurium; test: Genotoxicity in Salmonella typhimurium TA98 assessed as increase in number of revertants at 0.3125 mg/ml in presence of aroclor-1254-induced Sprague-Dawley rat liver S9 fraction by Ames-MPF assay relative to control; format: toxicity, organism-based; conditions: salmonella enterica subsp. enterica serovar typhimurium; in short: as §1
[11] = tested on: Salmonella typhimurium; test: Genotoxicity in Salmonella typhimurium TA100 assessed as increase in number of revertants at 5 mg/ml in presence of aroclor-1254-induced Sprague-Dawley rat liver S9 fraction by Ames-MPF assay relative to control; format: toxicity, organism-based; conditions: salmonella enterica subsp. enterica serovar typhimurium; in short: as §1
[12] = tested on: Salmonella typhimurium; test: Genotoxicity in Salmonella typhimurium TA100 assessed as increase in number of revertants at 1.25 mg/ml in presence of aroclor-1254-induced Sprague-Dawley rat liver S9 fraction by Ames-MPF assay relative to control; format: toxicity, organism-based; conditions: salmonella enterica subsp. enterica serovar typhimurium; in short: as §1
[13] = tested on: Salmonella typhimurium; test: Genotoxicity in Salmonella typhimurium TA100 assessed as increase in number of revertants at 0.156 mg/ml in absence of aroclor-1254-induced Sprague-Dawley rat liver S9 fraction by Ames-MPF assay relative to control; format: toxicity, organism-based; conditions: salmonella enterica subsp. enterica serovar typhimurium; in short: as §1
[14] = tested on: Salmonella typhimurium; test: Genotoxicity in Salmonella typhimurium TA98 assessed as increase in number of revertants at 0.156 mg/ml in absence of aroclor-1254-induced Sprague-Dawley rat liver S9 fraction by Ames-MPF assay relative to control; format: toxicity, organism-based; conditions: salmonella enterica subsp. enterica serovar typhimurium; in short: as §1
[15] = tested on: Salmonella typhimurium; test: Genotoxicity in Salmonella typhimurium TA100 assessed as increase in number of revertants at 2.5 mg/ml in presence of aroclor-1254-induced Sprague-Dawley rat liver S9 fraction by Ames-MPF assay relative to control; format: toxicity, organism-based; conditions: salmonella enterica subsp. enterica serovar typhimurium; in short: as §1
[16] = tested on: Salmonella typhimurium; test: Genotoxicity in Salmonella typhimurium TA98 assessed as increase in number of revertants at 0.625 mg/ml in presence of aroclor-1254-induced Sprague-Dawley rat liver S9 fraction by Ames-MPF assay relative to control; format: toxicity, organism-based; conditions: salmonella enterica subsp. enterica serovar typhimurium; in short: as §1
[17] = tested on: Salmonella typhimurium; test: Genotoxicity in Salmonella typhimurium TA98 assessed as increase in number of revertants at 0.156 mg/ml in presence of aroclor-1254-induced Sprague-Dawley rat liver S9 fraction by Ames-MPF assay relative to control; format: toxicity, organism-based; conditions: salmonella enterica subsp. enterica serovar typhimurium; in short: as §1
[18] = tested on: Salmonella typhimurium; test: Genotoxicity in Salmonella typhimurium TA98 assessed as increase in number of revertants at 0.3125 mg/ml in absence of aroclor-1254-induced Sprague-Dawley rat liver S9 fraction by Ames-MPF assay relative to control; format: toxicity, organism-based; conditions: salmonella enterica subsp. enterica serovar typhimurium; in short: as §1
[19] = tested on: Salmonella typhimurium; test: Genotoxicity in Salmonella typhimurium TA100 assessed as increase in number of revertants at 0.625 mg/ml in absence of aroclor-1254-induced Sprague-Dawley rat liver S9 fraction by Ames-MPF assay relative to control; format: toxicity, organism-based; conditions: salmonella enterica subsp. enterica serovar typhimurium; in short: as §1
[20] = molecular target: Acetylcholinesterase (Electrophorus electricus) (UniProt O42275); test: Inhibition of electric eel AChE at 10^-4 M preincubated for 15 mins followed by acetylthiocholine iodide substrate addition measured for 5 mins by Ellman's spectrophotometric method relative to control
[21] = tested on: Salmonella typhimurium; test: Genotoxicity in Salmonella typhimurium TA100 assessed as increase in number of revertants at 5 mg/ml in absence of aroclor-1254-induced Sprague-Dawley rat liver S9 fraction by Ames-MPF assay relative to control; format: toxicity, organism-based; conditions: salmonella enterica subsp. enterica serovar typhimurium; in short: as §1
[22] = tested on: Salmonella typhimurium; test: Genotoxicity in Salmonella typhimurium TA98 assessed as increase in number of revertants at 5 mg/ml in presence of aroclor-1254-induced Sprague-Dawley rat liver S9 fraction by Ames-MPF assay relative to control; format: toxicity, organism-based; conditions: salmonella enterica subsp. enterica serovar typhimurium; in short: as §1
[23] = tested on: Salmonella typhimurium; test: Genotoxicity in Salmonella typhimurium TA100 assessed as increase in number of revertants at 2.5 mg/ml in absence of aroclor-1254-induced Sprague-Dawley rat liver S9 fraction by Ames-MPF assay relative to control; format: toxicity, organism-based; conditions: salmonella enterica subsp. enterica serovar typhimurium; in short: as §1
[24] = tested on: Salmonella typhimurium; test: Genotoxicity in Salmonella typhimurium TA100 assessed as increase in number of revertants at 0.3125 mg/ml in absence of aroclor-1254-induced Sprague-Dawley rat liver S9 fraction by Ames-MPF assay relative to control; format: toxicity, organism-based; conditions: salmonella enterica subsp. enterica serovar typhimurium; in short: as §1
[25] = tested on: Salmonella typhimurium; test: Genotoxicity in Salmonella typhimurium TA98 assessed as increase in number of revertants at 5 mg/ml in absence of aroclor-1254-induced Sprague-Dawley rat liver S9 fraction by Ames-MPF assay relative to control; format: toxicity, organism-based; conditions: salmonella enterica subsp. enterica serovar typhimurium; in short: as §1
[26] = tested on: Salmonella typhimurium; test: Genotoxicity in Salmonella typhimurium TA98 assessed as increase in number of revertants at 2.5 mg/ml in presence of aroclor-1254-induced Sprague-Dawley rat liver S9 fraction by Ames-MPF assay relative to control; format: toxicity, organism-based; conditions: salmonella enterica subsp. enterica serovar typhimurium; in short: as §1
[27] = molecular target: Acetylcholinesterase (Electrophorus electricus) (UniProt O42275); test: Inhibition of electric eel AChE at 10^-3 M preincubated for 15 mins followed by acetylthiocholine iodide substrate addition measured for 5 mins by Ellman's spectrophotometric method relative to control
[28] = tested on: Salmonella typhimurium; test: Genotoxicity in Salmonella typhimurium TA98 assessed as increase in number of revertants at 1.25 mg/ml in absence of aroclor-1254-induced Sprague-Dawley rat liver S9 fraction by Ames-MPF assay relative to control; format: toxicity, organism-based; conditions: salmonella enterica subsp. enterica serovar typhimurium; in short: as §1
[29] = tested on: Salmonella typhimurium; test: Genotoxicity in Salmonella typhimurium TA98 assessed as increase in number of revertants at 2.5 mg/ml in absence of aroclor-1254-induced Sprague-Dawley rat liver S9 fraction by Ames-MPF assay relative to control; format: toxicity, organism-based; conditions: salmonella enterica subsp. enterica serovar typhimurium; in short: as §1
[30] = tested on: Salmonella typhimurium; test: Genotoxicity in Salmonella typhimurium TA98 assessed as increase in number of revertants at 0.625 mg/ml in absence of aroclor-1254-induced Sprague-Dawley rat liver S9 fraction by Ames-MPF assay relative to control; format: toxicity, organism-based; conditions: salmonella enterica subsp. enterica serovar typhimurium; in short: as §1
[31] = tested on: Salmonella typhimurium; test: Genotoxicity in Salmonella typhimurium TA100 assessed as increase in number of revertants at 1.25 mg/ml in absence of aroclor-1254-induced Sprague-Dawley rat liver S9 fraction by Ames-MPF assay relative to control; format: toxicity, organism-based; conditions: salmonella enterica subsp. enterica serovar typhimurium; in short: as §1
[32] = Ratio of compound IC50 to donepezil IC50 for mouse NIH/3T3 cells; format: ADME, cell-based; conditions: read-out: Ratio IC50

Chain of Acetylcholinesterase (Electrophorus electricus) (O42275 24-633 limits assumed): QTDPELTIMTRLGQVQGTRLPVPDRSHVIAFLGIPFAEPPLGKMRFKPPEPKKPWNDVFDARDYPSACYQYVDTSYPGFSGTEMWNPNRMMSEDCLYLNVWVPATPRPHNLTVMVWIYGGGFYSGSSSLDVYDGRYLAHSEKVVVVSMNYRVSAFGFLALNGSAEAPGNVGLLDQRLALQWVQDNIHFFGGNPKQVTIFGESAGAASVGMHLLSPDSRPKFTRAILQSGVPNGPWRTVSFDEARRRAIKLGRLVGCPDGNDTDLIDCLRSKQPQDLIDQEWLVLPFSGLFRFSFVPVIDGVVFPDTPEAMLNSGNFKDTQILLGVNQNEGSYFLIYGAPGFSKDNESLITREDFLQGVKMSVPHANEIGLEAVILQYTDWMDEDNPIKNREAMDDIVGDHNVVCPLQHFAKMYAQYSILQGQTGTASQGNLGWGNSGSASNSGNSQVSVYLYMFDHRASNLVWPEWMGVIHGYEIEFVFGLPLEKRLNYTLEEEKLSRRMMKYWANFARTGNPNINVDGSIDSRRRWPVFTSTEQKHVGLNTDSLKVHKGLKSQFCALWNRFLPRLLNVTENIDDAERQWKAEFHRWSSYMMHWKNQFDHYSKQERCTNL
T1 sequence (O42275 whole entry): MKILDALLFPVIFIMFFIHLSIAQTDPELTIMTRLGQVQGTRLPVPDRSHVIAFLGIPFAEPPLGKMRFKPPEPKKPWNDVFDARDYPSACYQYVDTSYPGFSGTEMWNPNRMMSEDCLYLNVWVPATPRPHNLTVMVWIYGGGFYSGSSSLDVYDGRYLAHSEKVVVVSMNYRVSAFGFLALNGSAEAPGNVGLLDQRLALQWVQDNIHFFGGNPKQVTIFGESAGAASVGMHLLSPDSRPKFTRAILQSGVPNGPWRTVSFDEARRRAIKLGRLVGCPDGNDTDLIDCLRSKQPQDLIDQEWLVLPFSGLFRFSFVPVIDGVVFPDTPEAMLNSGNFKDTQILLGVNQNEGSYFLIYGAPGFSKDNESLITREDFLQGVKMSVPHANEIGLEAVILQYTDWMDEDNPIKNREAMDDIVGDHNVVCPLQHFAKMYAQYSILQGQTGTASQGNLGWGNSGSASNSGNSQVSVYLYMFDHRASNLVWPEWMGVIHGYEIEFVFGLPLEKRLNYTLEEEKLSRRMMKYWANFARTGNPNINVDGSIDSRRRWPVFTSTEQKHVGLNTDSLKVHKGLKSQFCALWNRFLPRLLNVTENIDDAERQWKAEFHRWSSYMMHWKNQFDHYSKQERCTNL

COc1cc2nc(NC(=O)CN3CCN(Cc4ccc(C)cc4)CC3)sc2cc1OC
IC50 [1]: 0.215 µM | inhibition [2]: > 50%

COc1ccc2nc(NC(=O)CN3CCN(CCN(C)C)CC3)sc2c1
IC50 [1]: 0.0946 µM | inhibition [2]: > 50% | inhibition [3]: > 50%

COc1ccc2nc(NC(=O)CN3CCN(Cc4ccc(C)cc4)CC3)sc2c1
IC50 [1]: 0.326 µM | inhibition [2]: > 50%

COc1ccc(CN2CCN(CC(=O)Nc3nc4cc(OC)c(OC)cc4s3)CC2)cc1
IC50 [1]: 0.252 µM | inhibition [2]: > 50%

COc1cc2nc(NC(=O)CN3CCN(CCCN(C)C)CC3)sc2cc1OC
Ki [4]: 0.25 µM | fold change (FC) [5]: 0.53 | fold change (FC) [6]: 0.98 | fold change (FC) [7]: 0.6 | IC50 [1]: 0.0576 µM | fold change (FC) [8]: 0.84 | inhibition [2]: > 50% | IC50 at 24 h [9]: 100 µM | fold change (FC) [10]: 1.4 | fold change (FC) [11]: 1.43 | fold change (FC) [12]: 1.36 | fold change (FC) [13]: 0.79 | inhibition [3]: > 50% | fold change (FC) [14]: 0.94 | fold change (FC) [15]: 1.36 | fold change (FC) [16]: 0.56 | fold change (FC) [17]: 0.28 | fold change (FC) [18]: 0.47 | fold change (FC) [19]: 0.69 | inhibition [20]: 90% | fold change (FC) [21]: 0.05 | fold change (FC) [22]: 1.49 | fold change (FC) [23]: 0.32 | fold change (FC) [24]: 0.9 | fold change (FC) [25]: 0.89 | fold change (FC) [26]: 1.02 | inhibition [27]: > 95% | fold change (FC) [28]: 0.52 | fold change (FC) [29]: 1.15 | fold change (FC) [30]: 1.04 | fold change (FC) [31]: 1.32

COc1cc2nc(NC(=O)CN3CCN(CCN(C)C)CC3)sc2cc1OC
Ki [4]: 0.11 µM | fold change (FC) [5]: 0.55 | fold change (FC) [6]: 0.78 | fold change (FC) [7]: 0.55 | IC50 [1]: 0.0462 µM | fold change (FC) [8]: 0.43 | inhibition [2]: > 50% | IC50 at 24 h [9]: > 1000 µM | fold change (FC) [10]: 0.65 | fold change (FC) [11]: 0.47 | fold change (FC) [12]: 1.09 | fold change (FC) [13]: 0.66 | inhibition [3]: > 50% | fold change (FC) [14]: 0.87 | fold change (FC) [15]: 0.55 | fold change (FC) [16]: 0.97 | fold change (FC) [17]: 0.22 | fold change (FC) [18]: 1.14 | fold change (FC) [19]: 0.27 | inhibition [20]: 90% | fold change (FC) [21]: 0 | fold change (FC) [22]: 0 | fold change (FC) [23]: 0 | fold change (FC) [24]: 0.49 | fold change (FC) [25]: 0.11 | selectivity ratio [32]: 3 | fold change (FC) [26]: 0 | inhibition [27]: > 95% | fold change (FC) [28]: 0.33 | fold change (FC) [29]: 0.33 | fold change (FC) [30]: 1.03 | fold change (FC) [31]: 0.27

COc1ccc2nc(NC(=O)CN3CCN(Cc4ccc(C(F)(F)F)cc4)CC3)sc2c1
IC50 [1]: 0.274 µM | inhibition [2]: > 50%
